For one compound, IC50 and Activity results are on record in ChEMBL document CHEMBL4706553, “Discovery of potent small molecule PROTACs targeting mutant EGFR” (Eur J Med Chem, 2020).

For orientation: IC50 means the concentration that gives 50% inhibition.

The source made the active and inactive calls. The calls are words filed in the database; no cut-off is given here.

For one experiment, the system named is HCC827. The experiment in a line: Antiproliferative activity against human HCC827 cells expressing EGFR del19 mutant assessed as cell growth inhibition measured after 72 hrs by MTT assay. It is filed as functional, cell-based. The note with it: HCC827, 72 h. The method in brief:
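HCC827 cells were kept in RPMI-1640 with 10% heat-inactivated FBS, 1% sodium pyruvate, 1% glutamine and 1% penicillin-streptomycin at 37 °C and 5% CO₂, seeded at 3000–8000/well and rested 24 h. Compounds were applied as a concentration series for 72 h. MTT (5 mg/mL stock in PBS) was given for 4 h, then medium was removed and DMSO added. IC50 came from nonlinear regression (log inhibitor vs response).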
(In general: Formazan colour is commonly taken as a measure of viable cells.)

Experiment [1] concerns von Hippel-Lindau disease tumor suppressor/Epidermal growth factor receptor (Homo sapiens), P00533+P40337 [UNDEFINED MUTATION]. Kind of experiment: Protac activity at VHL/EGFR del19 mutant in human HCC827 cells assessed as induction of EGFR degradation at 0.033 uM pretreated with ubiquitination inhibitor, MLN4924 for 2 hrs followed by incubation with compound for 24 hrs by Western blot analysis. It is filed as cell-based.

Experiment [2] has the same test system. The experiment in a line: Protac activity at VHL/EGFR del19 mutant in human HCC827 cells assessed as induction of EGFR degradation at 0.033 uM pretreated with proteasome inhibitor, MG132 for 2 hrs followed by incubation with compound for 24 hrs by Western blot analysis. It is filed as cell-based. (Immunoblotting shows a protein as a band on a membrane.)

von Hippel-Lindau disease tumor suppressor/Epidermal growth factor receptor (Homo sapiens), P00533+P40337 [UNDEFINED MUTATION], sequence (P00533 whole entry, looked up, stated change not applied): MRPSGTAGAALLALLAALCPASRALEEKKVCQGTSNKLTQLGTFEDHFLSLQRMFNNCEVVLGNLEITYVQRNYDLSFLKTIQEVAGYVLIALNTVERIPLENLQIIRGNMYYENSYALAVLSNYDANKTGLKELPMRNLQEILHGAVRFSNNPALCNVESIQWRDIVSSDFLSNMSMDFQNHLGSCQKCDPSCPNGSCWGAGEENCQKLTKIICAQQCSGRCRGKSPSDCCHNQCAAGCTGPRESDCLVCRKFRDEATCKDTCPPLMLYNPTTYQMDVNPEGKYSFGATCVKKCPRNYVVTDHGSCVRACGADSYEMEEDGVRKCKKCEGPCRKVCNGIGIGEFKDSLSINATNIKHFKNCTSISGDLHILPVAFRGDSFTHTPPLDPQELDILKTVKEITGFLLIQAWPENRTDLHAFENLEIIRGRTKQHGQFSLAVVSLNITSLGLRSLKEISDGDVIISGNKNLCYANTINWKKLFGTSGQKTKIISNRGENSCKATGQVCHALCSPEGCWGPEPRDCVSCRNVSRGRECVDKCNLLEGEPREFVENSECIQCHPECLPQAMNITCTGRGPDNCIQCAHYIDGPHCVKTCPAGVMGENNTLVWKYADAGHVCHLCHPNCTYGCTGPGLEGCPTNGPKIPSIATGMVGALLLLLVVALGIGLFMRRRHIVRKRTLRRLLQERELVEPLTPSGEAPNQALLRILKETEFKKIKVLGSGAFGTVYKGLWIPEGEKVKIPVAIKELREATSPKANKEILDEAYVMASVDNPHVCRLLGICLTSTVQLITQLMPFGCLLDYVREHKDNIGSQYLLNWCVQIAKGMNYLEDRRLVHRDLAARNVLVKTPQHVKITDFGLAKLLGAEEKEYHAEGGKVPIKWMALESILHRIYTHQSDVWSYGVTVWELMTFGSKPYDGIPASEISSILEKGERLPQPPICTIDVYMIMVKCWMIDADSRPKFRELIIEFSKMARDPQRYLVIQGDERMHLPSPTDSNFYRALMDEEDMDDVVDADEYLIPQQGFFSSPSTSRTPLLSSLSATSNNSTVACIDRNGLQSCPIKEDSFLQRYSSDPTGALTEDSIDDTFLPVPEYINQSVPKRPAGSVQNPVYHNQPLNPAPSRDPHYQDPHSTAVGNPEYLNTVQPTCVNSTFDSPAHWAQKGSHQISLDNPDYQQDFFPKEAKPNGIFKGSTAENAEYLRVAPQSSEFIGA
von Hippel-Lindau disease tumor suppressor/Epidermal growth factor receptor (Homo sapiens), P00533+P40337 [UNDEFINED MUTATION], sequence (P40337 whole entry, looked up, stated change not applied): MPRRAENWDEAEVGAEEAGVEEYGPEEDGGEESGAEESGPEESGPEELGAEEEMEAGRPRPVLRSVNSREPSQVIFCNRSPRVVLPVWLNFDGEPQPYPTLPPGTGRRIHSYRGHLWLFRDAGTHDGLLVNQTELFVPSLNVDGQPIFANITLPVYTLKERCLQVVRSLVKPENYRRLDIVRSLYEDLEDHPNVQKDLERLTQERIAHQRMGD

As for `Cc1ncsc1-c1ccc(CNC(=O)[C@@H]2C[C@@H](O)CN2C(=O)[C@@H](NC(=O)CCCCCCN2CCN(c3ccc(Nc4ncc5nc(Nc6ccccc6)n(C6CCCC6)c5n4)cc3)CC2)C(C)(C)C)cc1`, the IC50 in the experiment on HCC827 came to 0.83 nM. Moreover, in experiment [1], the outcome was inactive. Moreover, in experiment [2], the outcome was Active.
